An excerpt weighted towards active compounds, which were near 2.5% of everything screened.
PRMT1 FP inh: blocks human protein arginine methyltransferase 1 | actives 1.3% (n = 370,000) | inhibition, % at 2.79 µM | recombinant PRMT1, activity-based probe fluorescence polarization;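 active = inhibition above about 21% made by adding two undisclosed values, limit read from the data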
PAD4 FP inh: blocks human protein arginine deiminase 4; AID 485272; inhibition, % at 6.36 µM; Q9UM07; actives 0.41% (n = 330,000); recombinant PAD4, RCA probe fluorescence polarization;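 active = percent inhibition above a cutoff equal to the mean of all tested compounds plus 3 SD, cut at about 15% in these data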;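 note: 0% = PAD4 with RCA probe and DMSO and 100% = probe without PAD4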
TDP2 absorb: TDP2 (human) inhibition, absorbance primary screen; actives 0.34% (n = 370,000); inhibition, % at 12.8 µM; recombinant TDP2, T5PNP hydrolysis, p-nitrophenol absorbance 415 nm;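 active = inhibition above the mean of all tested compounds plus 3 SD, set per campaign, cut at about 25% in these data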;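 note: 0% = DMSO with enzyme and 100% = buffer with substrate but no TDP2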
Target sequence (O95551 whole entry, looked up): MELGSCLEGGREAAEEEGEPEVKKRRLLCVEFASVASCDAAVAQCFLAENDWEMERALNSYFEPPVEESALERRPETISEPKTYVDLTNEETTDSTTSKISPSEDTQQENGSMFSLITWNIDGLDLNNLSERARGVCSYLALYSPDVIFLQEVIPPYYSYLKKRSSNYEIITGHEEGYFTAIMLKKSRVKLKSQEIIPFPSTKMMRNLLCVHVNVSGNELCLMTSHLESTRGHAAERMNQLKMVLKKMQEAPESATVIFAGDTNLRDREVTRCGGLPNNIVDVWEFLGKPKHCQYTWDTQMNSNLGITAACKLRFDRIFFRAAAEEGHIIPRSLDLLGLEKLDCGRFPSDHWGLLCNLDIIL
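test system = human TDP2 enzyme | input = TDP2 enzyme at 120 nM final | medium = 50 mM Tris-HCl pH 7.5 with Mg2+, KCl, DTT, BSA | also added = T5PNP substrate, 5 mM | times = 2 h at 37 °C | technique = epi absorbance | benchmarks = high control without enzyme, low control DMSO plus TDP2 | replication = each compound tested once, singlicate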
CTSL1 counter: blocks F. hepatica cathepsin L1 in PFM18AAP counter-screen; actives 0.49% (n = 300,000); AID 1906; recombinant F. hepatica cathepsin L1, Z-Leu-Arg-MCA fluorescence; inhibition, % at 5.96 µM;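 active = inhibition above the mean of all tested compounds plus 3 SD, set per screening campaign, cut at about 17% in these data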;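 note: 0% = plate median of test compound wells and 100% = 1 µM Z-Phe-Ala-diazomethylketone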
GSTO1 counter: blocks human GSTO1 in RBBP9 counter-screen; P78417; recombinant GSTO1, activity-based probe fluorescence polarization; inhibition, % at 5.96 µM; actives 1.1% (n = 300,000);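 active = inhibition above the campaign mean inhibition plus 3 SD, cut at about 35% in these data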;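 note: 0% = GSTO1-1 with DMSO and 100% = wells lacking GSTO1-1 enzyme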
PRMT1 inh conf: PRMT1 (human) inhibition, FP confirmation | recombinant His-PRMT1, activity-based probe fluorescence polarization | inhibition, % at 2.79 µM | shares compounds with PRMT1 FP inh | AID 687036 | actives 42% (n = 3,300);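 active = mean inhibition across replicates above the hit cutoff derived for the earlier primary screen, cut at about 22% in these data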
* hit, by the source's call; x = no result shown.

SMILES | PRMT1 FP inh | PAD4 FP inh | TDP2 absorb | CTSL1 counter | GSTO1 counter | PRMT1 inh conf
COc1ccc2cc(C3CC(c4ccco4)=NN3S(=O)(=O)c3ccccc3)c(Cl)nc2c1 (centres undefined) | 29.4* | -0.6 | -8.9 | -2.3 | -8.4 | 1.6
COc1cc(/C=C2/C(=O)NN(c3cccc(C)c3)C2=O)cc([N+](=O)[O-])c1O | 32.4* | -1.0 | 4.6 | 8.3 | 8.5 | 18.3
c1ccc2c(c1)[nH]c1nc(SCCN3CCOCC3)nnc12 | 29.9* | 2.8 | -8.2 | 3.3 | -6.0 | 3.2
COc1ccc(-n2c(SCC(=O)Nc3ccccc3OC)nc(O)c(Cc3ccccc3)c2=O)cc1 | 30.4* | -0.7 | -5.3 | -7.6 | -3.5 | 22.4*
CCCC(C(=O)O)n1c(O)c(C=C2N=c3ccccc3=N2)sc1=S (centres undefined) | 26.3* | -10.7 | -15.5 | 9.2 | 0.5 | 2.5
COCCNC(=O)c1ccc(C)c(S(=O)(=O)Nc2ccc(C)cc2)c1 | 35.9* | 2.4 | 2.7 | -3.0 | 5.9 | 0.1
Cn1c(=O)c2[nH]c(-c3ccccc3)c(O)c2n(C)c1=O | 75.5* | 0.4 | -8.4 | 0.8 | 23.6 | 23.6*
c1ccc2sc(-c3csc4c3CCNC4)nc2c1 | 0.9 | x | 2.8 | x | x | x
CCN1CCN(Cc2ccc(NC(=O)c3cccc(-c4ccc5nc(NC(=O)C6CC6)sc5n4)c3)cc2C(F)(F)F)CC1 | 3.0 | x | 1.5 | x | x | x
O=C(c1cccs1)N1CC[C@H]2[C@H](CCCN2Cc2ccc(F)cc2)C1 | 0.5 | x | 3.7 | x | x | x
Cc1cc(C)nc(SCC(=O)c2ccc([N+](=O)[O-])cc2)n1 | 37.0* | 1.4 | -12.2 | -0.2 | 7.2 | 2.8
O=C(OCc1cn(Cc2ccc(Cl)cc2)nn1)N1CCOCC1 | -2.0 | x | -4.1 | x | x | x
Cc1[nH]c(C)c(S(=O)(=O)N(Cc2ccccc2)C(C)(C)C)c1C(=O)N1CCCC1 | 1.7 | -0.3 | 10.3 | 1.6 | -3.2 | x
Cc1ccc(-c2cc(C(=O)N=Nc3c(O)[nH]c4ccccc34)[nH]n2)cc1C | 0.2 | x | 2.5 | x | x | x
CCc1ccc(Nc2ccc3nonc3c2[N+](=O)[O-])cc1 | 0.8 | -5.2 | -10.9 | 1.4 | 4.3 | x
NC1=NC(=O)CC(C(=O)NCc2ccccc2)S1 (centres undefined) | 36.2* | -0.3 | 1.0 | -0.4 | -1.8 | 10.0
CCC(C)NC(=O)C1CCCN(S(=O)(=O)c2ccc3c(c2)CC(C)N3C(C)=O)C1 (centres undefined) | 26.4* | -1.0 | 7.1 | -0.8 | 4.4 | 8.3
CCCCN1C(=O)C2(NNc3ccccc3O2)c2ccccc21 (centres undefined) | 11.1 | -4.8 | -0.6 | -4.3 | 15.9 | x
CC(C)CN1C(=O)C[C@]2(C(=O)N(C)c3ccc(NS(=O)(=O)C4CC4)cc32)C1c1ccccc1 (some centres undefined) | -9.2 | x | -7.0 | x | x | x
CC1(C)CC(=O)C2=C(C1)Nc1[nH]c(=S)[nH]c(=O)c1C2c1ccccc1 (centres undefined) | 65.8* | 2.0 | -17.3 | 4.5 | 12.6 | 5.9
COc1ccc(NC(=O)C2C3C=CC(O3)C2C(=O)O)cc1 (centres undefined) | 36.0* | 1.4 | 10.4 | 4.0 | -3.9 | 8.5
C=CCOC(=O)C1=C(C)N=c2sc(=C3C(=O)N(CC(=O)O)c4ccccc43)c(=O)n2C1c1ccc(OC)cc1 (centres undefined) | 4.9 | x | 13.6 | x | x | x
CCN(CC)Cc1cc(O)c(CN(CC)CC)cc1O | 30.3* | x | 10.0 | x | x | 76.4*
Cc1ccc(S(=O)(=O)n2ccc(-c3c(-c4ccc(F)cc4)noc3C)n2)cc1 | -0.5 | x | 2.1 | x | x | x
COc1ccc(OC)c(CN2C(=O)CSCCC2(C)c2nnnn2C2CCCC2)c1 (centres undefined) | -3.1 | x | 4.1 | x | x | x
SMILES | PRMT1 FP inh | PAD4 FP inh | TDP2 absorb | CTSL1 counter | GSTO1 counter | PRMT1 inh conf
COc1ccc(C(C#N)N2N=C(C)CC2c2ccccc2)cc1 (centres undefined) | -0.2 | 2.3 | 15.9 | 2.7 | -1.8 | x
CC(C)(C)C(=O)/C=C/Nc1ccccc1O | 25.8* | -5.5 | -10.4 | -0.7 | 4.0 | 7.7
Cc1ccc(S(=O)(=O)NCc2ccc3c(c2)cc(C)n3C)cc1 | 2.3 | 11.4 | -7.3 | -0.3 | 0.7 | x
CCC(=O)N1CCc2cc(Br)c(S(=O)(=O)NCc3ccccc3OC)cc21 | 0.0 | x | -0.7 | x | x | x
CSC1=NS(=O)(=O)c2c(C)nn(C)c2S1 | 99.7* | -0.9 | -1.6 | -2.6 | 4.2 | 76.3*
C[C@@H](CO)N(Cc1cn(Cc2ccccc2)nn1)S(=O)(=O)c1ccc(F)cc1Br | -1.8 | x | -2.9 | x | x | x

Compound activity (PubChem BioAssay)
